Measured values: ChEMBL document CHEMBL1128448, “Synthesis and antifungal activity of new azole derivatives containing an N-acylmorpholine ring” (1995)

Assays:
[1] = test system: Aspergillus fumigatus; test: In vitro evaluation of minimum inhibitory concentration against Aspergillus fumigatus 33; format: functional
Outline: (§1)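 Stocks are 800 μg/mL in 50% ethanol. Each plate gets 10 μL of inoculum at 10^5 cfu/mL. Incubation at 25 °C, 48 h for yeasts and 120 h for dermatophytes and molds. Organisms are ATCC strains or clinical isolates.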

[2] = test system: Candida albicans; test: In vitro evaluation of minimum inhibitory concentration against Candida albicans 76; format: functional; outline: as §1
[3] = test system: Candida albicans; test: In vivo evaluation of minimum inhibitory concentration against Candida albicans 406; format: functional
Outline: (§2)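 Broth macrodilution MIC following NCCLS M27-P, in RPMI-1640 buffered with 0.165 M MOPS. Fluconazole was dissolved in water and other drugs in DMSO. C. parapsilosis ATCC 22019 served as the reference strain in every run. MIC was the lowest concentration giving turbidity at or below the 80% inhibition standard.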

[4] = test system: Candida albicans; test: In vivo evaluation of minimum inhibitory concentration against Candida albicans 60; format: functional; outline: as §2
[5] = test system: Meyerozyma guilliermondii; test: In vitro evaluation of minimum inhibitory concentration against Candida guilliermondii 26; format: functional; outline: as §1
[6] = test system: Pichia kudriavzevii; test: In vitro evaluation of minimum inhibitory concentration against Candida krusei 70; format: functional; outline: as §1
[7] = test system: Candida parapsilosis; test: In vitro evaluation of minimum inhibitory concentration against Candida parapsilosis 61; format: functional; outline: as §1
[8] = test system: Kluyveromyces marxianus; test: In vivo Evaluation of minimum inhibitory concentration against Candida pseudotropicalis 13; format: functional; outline: as §1
[9] = test system: Mus sp.; test: In vivo evaluation of % survival rate after peroral administration on 3rd day at dose 2.5 mg/kg; format: functional; details: route oral, 2.5 mg/kg
[10] = test system: Mus sp.; test: In vivo evaluation of % survival rate after peroral administration on 5th day at dose 2.5 mg/kg; format: functional; details: route oral, 2.5 mg/kg
[11] = test system: Mus sp.; test: In vivo evaluation of % survival rate after peroral administration on 7th day at dose 2.5 mg/kg; format: functional; details: route oral, 2.5 mg/kg
[12] = test system: Mus sp.; test: In vivo evaluation of % survival rate after peroral administration on 9th day at dose 2.5 mg/kg; format: functional; details: route oral, 2.5 mg/kg
[13] = test system: Microsporum canis; test: In vitro evaluation of minimum inhibitory concentration against Microsporum canis 47; format: functional; outline: as §1
[14] = test system: Nannizzia gypsea; test: In vitro evaluation of minimum inhibitory concentration against Microsporum gypseum 22; format: functional; outline: as §1
[15] = test system: Nakaseomyces glabratus; test: In vitro evaluation of minimum inhibitory concentration against Torulopsis glabrata 78; format: functional; outline: as §1
[16] = test system: Trichophyton benhamiae; test: In vitro evaluation of minimum inhibitory concentration against Trichophyton mentagrophytes 23; format: functional, Arthroderma benhamiae; outline: as §1
[17] = test system: Trichophyton rubrum; test: In vitro evaluation of minimum inhibitory concentration against Trichophyton rubrum 90; format: functional; outline: as §1
[18] = test system: Aspergillus niger; test: In vitro evaluation of minimum inhibitory concentration against Aspergillus niger 18; format: functional; details: Aspergillus niger; read-out: MIC; outline: as §1
[19] = test system: Candida albicans; test: […] Evaluation of minimum inhibitory concentration against Candida albicans 406; format: functional; outline: as §1
[20] = test system: Candida albicans; test: […] Evaluation of minimum inhibitory concentration against Candida albicans 60; format: functional; outline: as §1
[21] = test system: Candida albicans; test: Evaluation of In vitro antifungal activity against Candida albicans 2.01 by broth macro dilution method; format: functional
Outline: (§3)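 Yeast MIC and MFC by broth macrodilution per NCCLS M27-P in RPMI-1640 buffered with 0.165 M MOPS. Fluconazole in sterile water, other drugs in DMSO. C. parapsilosis ATCC 22019 is the reference strain in each run. MIC is the lowest concentration with turbidity ≤ the 80% inhibition standard. For MFC, 0.04 mL from clear tubes is plated on Sabouraud agar; MFC is the lowest concentration giving ≤1 colony.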

[22] = test system: Candida albicans; test: Evaluation of In vitro antifungal activity against Candida albicans 31 by broth macro dilution method; format: functional; outline: as §3
[23] = test system: Candida albicans; test: Evaluation of In vitro antifungal activity against Candida albicans 406 by broth macro dilution method; format: functional; outline: as §3
[24] = test system: Candida albicans; test: Evaluation of In vitro antifungal activity against Candida albicans 76 by broth macro dilution method; format: functional; outline: as §3
[25] = test system: Candida albicans; test: Evaluation of In vitro antifungal activity against Candida albicans ATCC 10231 by broth macro dilution method; format: functional; outline: as §3
[26] = test system: Candida albicans; test: Evaluation of In vitro antifungal activity against Candida albicans C52 by broth macro dilution method; format: functional; outline: as §3
[27] = test system: Candida albicans; test: Evaluation of […] antifungal activity against Candida albicans 60 by broth macro dilution method; format: functional; outline: as §3
[28] = test system: Meyerozyma guilliermondii; test: Evaluation of In vitro antifungal activity against Candida guilliermondii 26 by broth macro dilution method; format: functional; outline: as §3
[29] = test system: Pichia kudriavzevii; test: Evaluation of In vitro antifungal activity against Candida krusei 70 by broth macro dilution method; format: functional; outline: as §3
[30] = test system: Kluyveromyces marxianus; test: Evaluation of In vitro antifungal activity against Candida pseudotropicalis ATCC 28838 by broth macro dilution method; format: functional; outline: as §3
[31] = test system: Kluyveromyces marxianus; test: Evaluation of In vitro antifungal activity against yeasts by broth macro dilution method; format: functional; outline: as §3
[32] = test system: Candida parapsilosis; test: Evaluation of In vitro antifungal activity against Candida parapsilosis ATCC 22019 by broth macro dilution method; format: functional; details: Lodderomyces parapsilosis; outline: as §3
[33] = test system: Candida parapsilosis; test: Evaluation of In vitro antifungal activity against Candida parapsilosis C292 by broth macro dilution method; format: functional; details: Lodderomyces parapsilosis; outline: as §3
[34] = test system: Candida parapsilosis; test: Evaluation of In vitro antifungal activity against Candida parapsilosis C74 by broth macro dilution method; format: functional; details: Lodderomyces parapsilosis; outline: as §3
[35] = test system: Candida tropicalis; test: Evaluation of In vitro antifungal activity against Candida tropicalis 2.11 by broth macro dilution method; format: functional; outline: as §3
[36] = test system: Candida tropicalis; test: Evaluation of In vitro antifungal activity against Candida tropicalis 50 by broth macro dilution method; format: functional; outline: as §3
[37] = test system: Candida tropicalis; test: In vitro evaluation of minimum inhibitory concentration against Candida tropicalis 2.11; format: functional; details: Candida tropicalis; read-out: MIC; outline: as §1
[38] = test system: Cryptococcus neoformans; test: Evaluation of In vitro antifungal activity against Cryptococcus neoformans 74 by broth macro dilution method; format: functional; outline: as §3
[39] = test system: Cryptococcus neoformans; test: Evaluation of In vitro antifungal activity against Cryptococcus neoformans 87 by broth macro dilution method; format: functional; outline: as §3
[40] = test system: Nakaseomyces glabratus; test: Evaluation of In vitro antifungal activity against Torulopsis glabrata 78 by broth macro dilution method; format: functional; outline: as §3
[41] = test system: Rhodotorula mucilaginosa; test: In vitro evaluation of minimum inhibitory concentration against Rhodotorula rubra 16; format: functional; details: Rhodotorula mucilaginosa; read-out: MIC; outline: as §1
[42] = test system: Kluyveromyces marxianus; test: In vitro evaluation of minimum inhibitory concentration against Candida pseudotropicalis 13; format: functional; details: Kluyveromyces marxianus; read-out: MIC; outline: as §1
[43] = test system: Pichia kudriavzevii; test: Evaluation of In vitro antifungal activity against Candida krusei C64 by broth macro dilution method; format: functional; outline: as §3
[44] = test system: Candida parapsilosis; test: Evaluation of In vitro antifungal activity against Candida parapsilosis 2.07 by broth macro dilution method; format: functional; details: Lodderomyces parapsilosis; outline: as §3
[45] = test system: Candida parapsilosis; test: Evaluation of In vitro antifungal activity against Candida parapsilosis ATCC 141095 by broth macro dilution method; format: functional; details: Lodderomyces parapsilosis; outline: as §3
[46] = test system: Aspergillus flavus; test: In vitro evaluation of minimum inhibitory concentration against Aspergillus flavus 19; format: functional; details: Aspergillus flavus; read-out: MIC; outline: as §1
[47] = test system: Candida albicans; test: Evaluation of In vitro antifungal activity against Candida albicans C56 by broth macro dilution method; format: functional; outline: as §3
[48] = test system: Candida albicans; test: Evaluation of In vitro antifungal activity against Candida albicans 60 by broth macro dilution method

C[C@H]1N(C(=O)c2ccc(C(F)(F)F)cc2)CCO[C@@]1(Cn1cncn1)c1ccc(F)cc1F (stereo in doubt; (+)-41)
80 µg/mL: MIC [17]
10%: Survival [9]
10 µg/mL: MIC [8]
>80 µg/mL: MIC [1] | MIC [2] | MIC [3] | MIC [4] | MIC [5] | MIC [6] | MIC [7] | MIC [13] | MIC [14] | MIC [15] | MIC [16]
0%: Survival [10] | Survival [11] | Survival [12]

CC(=O)N1CCN(c2ccc(OC[C@H]3CO[C@](Cn4ccnc4)(c4ccc(Cl)cc4Cl)O3)cc2)CC1 [KETOCONAZOLE]
2.5 µg/mL: MIC [37] | MIC ([13]; Microsporum canis, read-out: MIC) | MIC [46]
0.125 µg/mL: MIC [28] | MIC [33]
0.25 µg/mL: MFC [34] | MIC [35]
0.15 µg/mL: MIC ([2]; Candida albicans, read-out: MIC)
1 µg/mL: MFC [38]
16 µg/mL: MFC [33] | MFC [39] | MFC [45]
40 µg/mL: MIC [18]
5 µg/mL: MIC ([1]; Aspergillus fumigatus, read-out: MIC) | MIC ([16]; Trichophyton benhamiae, read-out: MIC)
< 0.031 µg/mL: MIC [22] | MIC [24] | MIC [26] | MIC [27] | MIC [38] | MIC [47]
2 µg/mL: MIC [29] | MIC [36] | MIC [39] | MIC [43]
0.63 µg/mL: MIC ([14]; Nannizzia gypsea, read-out: MIC)
0.5 µg/mL: MIC [45]
< 0.03 µg/mL: MIC [19] | MIC [20] | MIC ([5]; Meyerozyma guilliermondii, read-out: MIC)
10 µg/mL: MIC [42]
8 µg/mL: MFC [35] | MIC [40] | MFC [43]
> 16 µg/mL: MFC [21] | MFC [22] | MFC [23] | MFC [24] | MFC [25] | MFC [26] | MFC [30] | MFC [36] | MFC [40] | MFC [44] | MFC [47] | MFC [48]
4 µg/mL: MFC [28] | MFC [29] | MFC [32]
0.07 µg/mL: MIC ([7]; Lodderomyces parapsilosis, read-out: MIC) | MIC [41]
0.063 µg/mL: MIC [21] | MIC [23] | MIC [25] | MIC [31] | MIC [32] | MIC [34] | MIC [44]
1.25 µg/mL: MIC ([6]; Pichia kudriavzevii, read-out: MIC) | MIC ([15]; Nakaseomyces glabratus, read-out: MIC) | MIC ([17]; Trichophyton rubrum, read-out: MIC)
